Test results: ChEMBL document CHEMBL1132961 (J Med Chem, 2000)

Experiments:
[1] = Concentration which elicits cytotoxicity in 50% of uninfected human lymphocyte derived CEM cells; type: cell-based, CCRF-CEM; settings: uninfected CCRF-CEM cells, read-out: TC50 (the source's name)
Outline: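 Cytotoxicity measured in uninfected human lymphocyte-derived CEM cells by XTT protocol.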

[2] = (§1) Effective concentration required for antiviral activity against HIV-1 1026-60 in PBMC cells; type: functional, cell-based; settings: Homo sapiens
Outline: (§2)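 PBMC cells infected with HIV-1 clinical isolates, using an XTT cytopathic assay similar to the CEM assay. EC50 read as protection from viral cytopathic effect.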

[3] = (§3) Effective concentration required for antiviral activity against HIV-1 144-44 in PBMC cells; type: functional, cell-based; settings: Homo sapiens; outline: as §2
[4] = Effective concentration required for antiviral activity against HIV-1 RoJo in PBMC cells; type: functional, cell-based; settings: Homo sapiens; outline: as §2
[5] = Effective concentration required for antiviral activity against HIV-1 SLKA in PBMC cells; type: functional, cell-based; settings: Homo sapiens; outline: as §2
[6] = Effective concentration required for antiviral activity against HIV-1 TEKI in PBMC cells; type: functional, cell-based; settings: Homo sapiens; outline: as §2
[7] = Effective concentration required for antiviral activity against HIV-1 WeJo in PBMC cells; type: functional, cell-based; settings: Homo sapiens; outline: as §2
[8] = Tested for cytotoxic activity against HIV-1 1026-60 in PBMC cells; type: cell-based; settings: human, read-out: TC50 (the source's name)
[9] = Tested for cytotoxic activity against HIV-1 144-44 in PBMC cells; type: cell-based; settings: human, read-out: TC50 (the source's name)
[10] = biological target: T1, Human immunodeficiency virus type 1 protease (Human immunodeficiency virus 1, UniProt Q72874); experiment: Activity of potent nonpeptidic inhibitor against protease
Outline: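 Incubated with 40 µM His-Lys-Ala-Arg-Val-Leu-(p-NO₂-Phe)-Glu-Ala-Nle-Ser-NH₂ in 1.0% DMSO, pH 6.2 MES buffer (DTT, NaCl, EDTA, PEG 8000) for 60 min at 37 °C, then TFA quench. Substrate and product separated by reverse-phase HPLC, read at 220 nm. % control = conversion with inhibitor / conversion without × 100; IC50 derived.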

[11] = tested on: Human immunodeficiency virus 1; experiment: Effective concentration at which 50% of the HIV-IIIB-infected human lymphocyte-derived CEM cells protected from HIV-1 infection
[12] = (§4) Effective concentration required for antiviral activity against HIV-1 1002-60 in PBMC cells; type: functional, cell-based; settings: Homo sapiens; outline: as §2
[13] = Tested for cytotoxic activity against HIV-1 1002-60 in PBMC cells; type: cell-based; settings: human, read-out: TC50 (the source's name)
[14] = Tested for maximum plasma concentration in mice; type: ADME, organism-based; settings: mouse
Outline: (§5)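 Mice dosed orally by gavage at 25 mg/kg. Vehicle was usually 20% 0.1 N NaOH/80% 0.5% methylcellulose, and in two cases 20% 0.1 N NaOH/80% PEG 400. Plasma Cmax and AUC measured; AUC not determined where Cmax was too low.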

[15] = Half-life period in rat; type: ADME, organism-based; settings: in vivo
Outline: (§6)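 Rats given 10 mg/kg orally in NaOH solution buffered to pH 7.4. Plasma Cmax, T1/2 and AUC determined.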

[16] = AUC value in rat; type: ADME; settings: plasma; outline: as §6
[17] = Tested for maximum plasma concentration in rats; type: ADME, organism-based; settings: rat; outline: as §6
[18] = biological target: T1, Human immunodeficiency virus type 1 protease; experiment: Tested for binding affinity against HIV protease
[19] = tested on: PBMC; experiment: as §4; type: functional, cell-based; settings: Homo sapiens; outline: as §2
[20] = tested on: PBMC; experiment: as §1; type: functional, cell-based; settings: Homo sapiens; outline: as §2
[21] = tested on: PBMC; experiment: as §3; type: functional, cell-based; settings: Homo sapiens; outline: as §2
[22] = biological target: T2, CYP2C9 (Homo sapiens, UniProt P11712); experiment: Residual activity of cytochrome P450 at 10 uM
[23] = biological target: T3, CYP2D6 (Homo sapiens, UniProt P10635); experiment: Residual activity of cytochrome P4502D6 at 1 uM
[24] = biological target: T2, CYP2C9; experiment: Residual activity of cytochrome P450 2C9 at 1 uM
[25] = biological target: T3, CYP2D6; experiment: Residual activity of cytochrome P4502D6 at 10 uM
[26] = biological target: T3, CYP2D6; experiment: Residual activity of cytochrome P4502D6 at 100 uM
[27] = biological target: T2, CYP2C9; experiment: Residual activity of cytochrome P450 2C9 at 100 uM
[28] = AUC value in mice; type: ADME, organism-based; settings: mouse, plasma; outline: as §5
[29] = biological target: T4, CYP3A4 (Homo sapiens, UniProt P08684); experiment: Residual activity of cytochrome P4503A4 at 1 uM
[30] = biological target: T4, CYP3A4; experiment: Residual activity of cytochrome P4503A4 at 10 uM
[31] = biological target: T4, CYP3A4; experiment: Residual activity of cytochrome P4503A4 at 100 uM
[32] = pooled result: one value given for 5 cell lines, strains, targets or settings
[33] = Human immunodeficiency virus 1, CCRF-CEM

T2 sequence (P11712 whole entry): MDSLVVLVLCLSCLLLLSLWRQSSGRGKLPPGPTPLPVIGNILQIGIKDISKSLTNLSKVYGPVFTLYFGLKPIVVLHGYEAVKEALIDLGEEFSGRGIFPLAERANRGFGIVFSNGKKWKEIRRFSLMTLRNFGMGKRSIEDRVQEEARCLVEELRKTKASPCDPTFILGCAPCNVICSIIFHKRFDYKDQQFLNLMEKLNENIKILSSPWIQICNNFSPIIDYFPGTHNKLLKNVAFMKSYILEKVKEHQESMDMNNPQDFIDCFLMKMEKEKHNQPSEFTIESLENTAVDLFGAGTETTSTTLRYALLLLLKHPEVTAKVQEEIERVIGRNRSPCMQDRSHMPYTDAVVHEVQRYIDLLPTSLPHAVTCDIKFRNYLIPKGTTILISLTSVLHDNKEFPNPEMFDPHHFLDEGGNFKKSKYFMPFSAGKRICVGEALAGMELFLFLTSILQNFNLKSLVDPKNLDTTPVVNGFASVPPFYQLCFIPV
T4 sequence (P08684 whole entry): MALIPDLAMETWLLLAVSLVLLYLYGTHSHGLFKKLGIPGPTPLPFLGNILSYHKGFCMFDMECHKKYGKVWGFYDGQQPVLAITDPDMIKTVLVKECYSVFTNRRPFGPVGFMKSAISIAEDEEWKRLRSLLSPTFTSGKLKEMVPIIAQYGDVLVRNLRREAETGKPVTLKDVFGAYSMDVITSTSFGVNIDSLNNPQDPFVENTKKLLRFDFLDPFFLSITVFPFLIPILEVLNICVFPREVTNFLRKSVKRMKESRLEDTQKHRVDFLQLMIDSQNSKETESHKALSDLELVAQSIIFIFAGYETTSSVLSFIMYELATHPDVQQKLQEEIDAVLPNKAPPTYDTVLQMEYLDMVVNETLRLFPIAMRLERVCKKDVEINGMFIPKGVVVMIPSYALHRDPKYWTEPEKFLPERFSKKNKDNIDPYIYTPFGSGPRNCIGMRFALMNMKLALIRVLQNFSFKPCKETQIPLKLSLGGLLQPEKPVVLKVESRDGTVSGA
T3 sequence (P10635 whole entry): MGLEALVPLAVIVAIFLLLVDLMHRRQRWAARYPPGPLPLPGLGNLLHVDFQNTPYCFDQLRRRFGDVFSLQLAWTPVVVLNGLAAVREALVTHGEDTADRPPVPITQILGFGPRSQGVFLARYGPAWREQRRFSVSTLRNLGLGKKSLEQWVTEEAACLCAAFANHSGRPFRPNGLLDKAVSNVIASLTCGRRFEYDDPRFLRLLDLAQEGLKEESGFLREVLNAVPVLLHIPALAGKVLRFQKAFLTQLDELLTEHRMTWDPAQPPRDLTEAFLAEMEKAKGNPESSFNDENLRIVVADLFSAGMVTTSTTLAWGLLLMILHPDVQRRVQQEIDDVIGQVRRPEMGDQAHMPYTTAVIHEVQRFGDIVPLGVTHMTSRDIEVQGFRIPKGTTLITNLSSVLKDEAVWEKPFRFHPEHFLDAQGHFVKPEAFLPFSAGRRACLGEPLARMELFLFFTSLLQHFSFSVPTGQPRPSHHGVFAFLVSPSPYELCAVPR

Structure (SMILES) | CC50 [1] [µM] | EC50 [2] [µM] | EC50 [3] [µM] | EC50 [4] [µM] | EC50 [5] [µM] | EC50 [6] [µM] | EC50 [7] [µM] | CC50 [8] [µM] | CC50 [9, 32] [µM] | IC50 [10] [µM] | EC50 [11, 33] [µM] | EC50 [12] [µM] | CC50 [13] [µM] | Cmax [14] [µM] | Ki [18] [µM] | other results
Cc1cc(SC2=C(O)OC(CCc3ccc(O)cc3)(C(C)C)CC2=O)c(C(C)(C)C)cc1OS(=O)(=O)c1cccs1 (configuration not stated) | 72 | 1.42 | 0.54 | 0.7 | 0.5 | 0.78 | 0.39 | > 100 | > 100 | 0.0218 | 2.4 | – | – | – | – | –
CC(C)(C)NC(=O)[C@@H]1C[C@@H]2CCCC[C@@H]2CN1C[C@@H](O)[C@H](Cc1ccccc1)NC(=O)[C@H](CC(N)=O)NC(=O)c1ccc2ccccc2n1 | – | 19.4 | 11.1 | – | – | – | – | > 50 | – | – | – | 14.5 | > 50 | – | – | CC50 [9]: > 50 µM
Cc1cc(SC2=C(O)O[C@](CCc3ccccc3)(C(C)C)CC2=O)c(C(C)(C)C)cc1NS(=O)(=O)c1ccc(C#N)cc1 | 31 | – | 0.58 | 0.12 | 0.12 | 0.1 | 0.11 | – | 55.6 | – | 0.22 | – | – | 10.3 | 0.0002 | half-life [15]: 5.7 h; AUC [16]: 10 µg·h/mL; Cmax [17]: 3.96 µM
Cc1cc(SC2=C(O)OC(CCc3ccc(O)cc3)(C(C)C)CC2=O)c(C(C)(C)C)cc1OS(C)(=O)=O (configuration not stated) | > 100 | 1.12 | 0.73 | 1.24 | 1.79 | 1.93 | 2.05 | > 100 | > 100 | 0.0022 | 0.6 | 1.84 | > 100 | – | – | –
Cc1cc(SC2=C(O)OC(CCc3ccc(O)cc3)(C(C)C)CC2=O)c(C(C)(C)C)cc1OS(=O)(=O)c1cccnc1 (configuration not stated) | 76 | – | – | – | – | – | – | – | – | 0.0035 | 1.6 | – | – | 0.63 | – | –
Cc1cc(SC2=C(O)OC(CCc3ccccc3)(C(C)C)CC2=O)c(C(C)(C)C)cc1NS(=O)(=O)c1ccc(C#N)cc1 (configuration not stated) | 66 | – | – | – | – | – | – | – | – | 0.0091 | 0.5 | – | – | 2 | – | –
Cc1cc(SC2=C(O)OC(CCc3ccc(O)cc3)(C(C)C)CC2=O)c(C(C)(C)C)cc1NS(=O)(=O)c1ccccc1 (configuration not stated) | 74 | – | – | – | – | – | – | – | – | 0.0018 | 1.4 | – | – | – | 0.00053 | –
CC(C)(C)NC(=O)[C@@H]1CN(Cc2cccnc2)CCN1C[C@@H](O)C[C@@H](Cc1ccccc1)C(=O)N[C@H]1c2ccccc2C[C@H]1O | – | – | – | – | – | – | – | > 100 | – | – | – | – | > 100 | – | – | EC50 [19]: > 100 µM; EC50 [20]: 16.6 µM; EC50 [21]: 3 µM; CC50 [9]: > 100 µM; residual activity at 10 µM [22]: 89%; residual activity at 1 µM [23]: 100%; residual activity at 1 µM [24]: 93%; residual activity at 10 µM [25]: 82%; residual activity at 100 µM [26]: 31%; residual activity at 100 µM [27]: 68%
Cc1cc(SC2=C(O)OC(CCc3ccccc3)(C(C)C)CC2=O)c(C(C)(C)C)cc1NS(=O)(=O)c1cccc(C#N)c1 (configuration not stated) | 66 | – | – | – | – | – | – | – | – | – | 1.5 | – | – | – | 0.0014 | –
Cc1cc(SC2=C(O)O[C@](CCc3ccc(O)cc3)(C(C)C)CC2=O)c(C(C)(C)C)cc1N (stereo in doubt; 1S) | 215 | 0.31 | 0.24 | 0.2 | 0.22 | 0.59 | 0.25 | > 100 | > 100 | – | – | 0.74 | > 100 | – | – | AUC [28]: 46.3 µg·h/mL; residual activity at 10 µM [22]: 75.5%; residual activity at 1 µM [23]: 105%; residual activity at 1 µM [29]: 103%; residual activity at 1 µM [24]: 93.2%; residual activity at 10 µM [25]: 95%; residual activity at 10 µM [30]: 96.8%; residual activity at 100 µM [26]: 56.7%; residual activity at 100 µM [31]: 41.1%; residual activity at 100 µM [27]: 21.6%; EC50 ([11]; ccrf-cem): 0.49 µM
